Experimental data from PubChem BioAssay.
Records with an inconclusive call do not appear.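 Rule for the calls, unless noted: active = cell viability at or below a set limit in both duplicate runs, the limit being the all-compound median minus 4 SD (cut at about 23% in these data, passing the limit was not always enough); inconclusive = no clear call, values can overlap the other calls; inactive = the rest.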

Tests used:
[1] = OD615 S. cerevisiae growth inhibition, permissive medium, pilot counter-assay, permissive growth control for S. cerevisiae lifespan shortening project (AID 705;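 active = growth inhibition above 25% in both replicates, a cutoff set 3 SD above the mean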); conditions: OD615, 24 h, at 10 µM, active compounds read high
How it was run: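 System: engineered DeaD yeast; Medium: permissive raffinose/galactose medium; Compound dosing: 10 µM single dose, 0.25% DMSO; Incubation: 4 h cell pre-growth, 24 h exposure at 30 °C; Technique: OD at 615 nm; Evaluation: growth inhibition from lowered OD615 after 24 h.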

[2] = Restrictive medium S. cerevisiae growth inhibition, OD615, pilot screen of yeast lifespan reduction project, restrictive growth control (AID 706;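 active = growth inhibition above a set limit, 3 SD over mean compound inhibition, in both replicates, cut at about 43% in these data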;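 note: modified DeaD lifespan yeast strain shifted to restrictive glucose medium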); conditions: OD615, 48 h, at 10 µM, active compounds read high
How it was run: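 Material: modified S. cerevisiae; buffer or medium: CSMM-D glucose medium; doses: one concentration, 10 µM final, 0.25% DMSO; incubation: 48 h compound exposure at 30 °C; detection: optical density at 615 nm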

[3] = viability gain of MRP-1-high H69AR cells under doxorubicin, pilot screen, MRP-1 activator project, CellTiter-Glo, duplicate (AID 807;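 active = viability increase at or above a cutoff of the median across tested compounds plus 3 SD, cut at about 8.5% in these data, passing the limit was not always enough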;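 note: compound pretreatment 18-22 h then 72 h combined with doxorubicin; 0% = doxorubicin alone and 100% = vehicle without doxorubicin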); conditions: H69AR viability with doxorubicin, CellTiter-Glo luminescence; at 10 µM; active compounds read high
[4] = growth suppression of beta-catenin knockout HCT116, pilot screen, human colon tumor cells (AID 823); conditions: CellTiter-Glo, 60 h, at 10 µM, active compounds read low;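 note: 0% = wells killed by 20 µM Hyamine and 100% = untreated DMSO cell wells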
[5] = growth suppression of PTEN-deleted HCT116, pilot screen, cell-based, HCT116 clonal line, CellTiter-Glo (AID 824;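 active = viability at or below 27.92% in each of two runs, the all-compound median minus 4 SD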;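 note: 0% = 20 µM Hyamine control and 100% = vehicle cell control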); conditions: 60 h, at 10 µM, active compounds read low
[6] = inhibitors of the yeast RAM network, pilot screen, dse1pr::URA3 reporter, 5-FOA selection (AID 869;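 active = inhibition over a set limit, the all-compound mean plus 3 SD, in both replicate runs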;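 note: 0% = DMSO wells with no growth and 100% = 10 µM 1-NA-PP1 with full growth; RAM network block rescues cells from 5-FOA so hits raise OD615 growth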); conditions: S. cerevisiae dse1pr::URA3 5-FOA growth, OD615, 2 d; at 10 µM; active compounds read high; strain carries analog-sensitive mutant Cbk1 kinase
[7] = RAM signaling pathway blockade in yeast – S. cerevisiae, Pdr1DBD-CYC8 efflux-inhibited sensitized strain, primary screen (AID 1298;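 active = RAM network inhibition above 8.4% in each of two replicates, 3 SD over the compound average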;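 note: 0% = DMSO untreated cells without growth and 100% = 10 µM 1-NA-PP1 full growth; higher means more yeast growth rescued from 5-FOA killing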); conditions: S. cerevisiae cbk1-as DSE1-URA3 strain, 5-FOA growth OD615, 2 d; at 50 µM; active compounds read high

CCc1ccccc1NC(=O)c1cc(-c2cccc(O)c2)on1
inactive: growth inhibition [1] -21.2% | growth inhibition [2] -5.59% | viability increase [3] -1.49% | viability [4] 98% | viability [5] 96% | inhibition [6] 4.72% | RAM network inhibition [7] 8.2%

O=C(CSc1nc(-c2ccccc2)c(-c2ccccc2)o1)N1CCOCC1
inactive: growth inhibition [1] -8.68% | growth inhibition [2] -15.5% | viability increase [3] -3.26% | viability [4] 90.2% | viability [5] 89.6% | inhibition [6] 2.38% | RAM network inhibition [7] 4.54%

Cc1cccc(OCCCCCNCCO)c1
inactive: growth inhibition [1] -16% | growth inhibition [2] -8.45% | viability increase [3] -0.72% | viability [4] 98.6% | viability [5] 94.6% | inhibition [6] 1.7% | RAM network inhibition [7] 0.57%

ON1C(c2ccc(Cl)cc2Cl)N(O)[C@H]2CCCC[C@H]21 (some centres not stated)
inactive: growth inhibition [1] -6.31% | growth inhibition [2] -5.43% | viability increase [3] -1.27% | viability [4] 101% | viability [5] 100% | inhibition [6] 1.35% | RAM network inhibition [7] 4.97%

C=CCn1c(O)c(C2=c3ccccc3=NC2=O)s/c1=N/c1nccs1
inactive: growth inhibition [1] -9.64% | growth inhibition [2] -9.09% | viability increase [3] -7.95% | viability [4] 42.1% | viability [5] 36% | inhibition [6] 0.115% | RAM network inhibition [7] 5.25%

CCCOC(=O)c1ccc(OCC(O)CN2C(=O)NC(C)(C)C2=O)cc1 (configuration not stated)
inactive: growth inhibition [1] 1.83% | growth inhibition [2] 1.78% | viability increase [3] -0.77% | viability [4] 96.9% | viability [5] 97.2% | inhibition [6] 0.14% | RAM network inhibition [7] 0.77%

O=C(NC1CCCCC1)C(c1ccccc1)N1CCC2(CC1)OCCO2 (configuration not stated)
inactive: growth inhibition [1] 0.86% | growth inhibition [2] 6.33% | viability increase [3] -4.79% | viability [4] 97.6% | viability [5] 95.5% | inhibition [6] 1.5% | RAM network inhibition [7] 1.43%

O=C(N1CCN(c2ccc(F)cc2)CC1)C12CC3CC(CC(C3)C1)C2
inactive: growth inhibition [1] -15.7% | growth inhibition [2] -5.23% | viability increase [3] -0.18% | viability [4] 84.1% | viability [5] 83.6% | inhibition [6] 0.94% | RAM network inhibition [7] 11.5%

CCn1c(COc2cccc3cccnc23)nnc1SCC(=O)O
inactive: growth inhibition [1] -4.3% | growth inhibition [2] 8.66% | viability increase [3] -0.53% | viability [4] 95.5% | viability [5] 91.5% | inhibition [6] 2.12% | RAM network inhibition [7] 0.05%

COc1ccc(CC(=O)N2CC3(C)CC2CC(C)(C)C3)cc1OC (configuration not stated)
inactive: growth inhibition [1] -8.12% | growth inhibition [2] -2.29% | viability increase [3] -2.91% | viability [4] 92.7% | viability [5] 88.2% | inhibition [6] 2.62% | RAM network inhibition [7] 6.83%

Cc1cc(Nc2ccccc2F)n2nc(C)nc2n1
inactive: growth inhibition [1] -13% | growth inhibition [2] -6.23% | viability increase [3] -1.87% | viability [4] 99.2% | viability [5] 99.5% | inhibition [6] 1.95% | RAM network inhibition [7] 0.37%

CCOc1ccc(Cn2nnc(C(=O)NCc3ccccc3)c2N)cc1
inactive: growth inhibition [1] 2.25% | growth inhibition [2] 3.87% | viability increase [3] 2.17% | viability [4] 93.2% | viability [5] 85.5% | inhibition [6] 0.395% | RAM network inhibition [7] 3.74%

CCOc1ccccc1CNC(=O)c1cc2occc2n1C
inactive: growth inhibition [1] 1.53% | growth inhibition [2] 5.16% | viability increase [3] 1.21% | viability [4] 95.2% | viability [5] 87.4% | inhibition [6] 1.74% | RAM network inhibition [7] 3.98%

COc1ccc(C(=O)c2cnc(C(C)C)n2C)cc1
inactive: growth inhibition [1] -3.74% | growth inhibition [2] -9.59% | viability increase [3] 2.12% | viability [4] 98.2% | viability [5] 90.2% | inhibition [6] 1.88% | RAM network inhibition [7] 4.97%

CC(=O)Nc1nonc1-c1nc2ccccc2n1N(C(C)=O)C(C)=O
inactive: growth inhibition [1] 3.74% | growth inhibition [2] 8.55% | viability increase [3] -2.77% | viability [4] 93.2% | viability [5] 93.5% | inhibition [6] 2.67% | RAM network inhibition [7] 3.63%

COc1ccc(C2CC(=O)C=C(NCC3CCCO3)C2)cc1 (configuration not stated)
inactive: growth inhibition [1] -10.4% | growth inhibition [2] -1.65% | viability increase [3] -0.23% | viability [4] 96.2% | viability [5] 100% | inhibition [6] 1.43% | RAM network inhibition [7] 1.32%

O=C(CCSCCC(=O)NCc1ccco1)NCc1ccco1
inactive: growth inhibition [1] 3.59% | growth inhibition [2] 10.5% | viability increase [3] -1.12% | viability [4] 89% | viability [5] 96% | inhibition [6] 0.745% | RAM network inhibition [7] 6.5%

COc1ccc(C2C=C(c3ccccc3)Nc3nnnn32)cc1 (configuration not stated)
inactive: growth inhibition [1] -5.09% | growth inhibition [2] 5.53% | viability increase [3] 0.19% | viability [4] 95.3% | viability [5] 90.3% | inhibition [6] 0.855% | RAM network inhibition [7] 5.93%

Fc1cc2nc(-c3ccncc3)[nH]c2cc1F
inactive: growth inhibition [1] -7.19% | growth inhibition [2] -19.1% | viability increase [3] -1.54% | viability [4] 109% | viability [5] 94.6% | inhibition [6] 0.625% | RAM network inhibition [7] 2.24%

CC(C)CC(/C(O)=C(\C#N)c1nc2ccccc2[nH]1)N1C(=O)c2ccccc2C1=O (configuration not stated)
inactive: growth inhibition [1] -13.3% | growth inhibition [2] -18.9% | viability increase [3] -2.01% | viability [4] 82% | viability [5] 73.3% | inhibition [6] 3.05% | RAM network inhibition [7] 4.23%

CCOc1ccc(N(CC(=O)O)S(=O)(=O)c2ccc(OC)c(OC)c2)cc1
inactive: growth inhibition [1] -8.3% | growth inhibition [2] -13.4% | viability increase [3] -0.45% | viability [4] 95.5% | viability [5] 95.3% | inhibition [6] 1.32% | RAM network inhibition [7] 1.05%

COC(=O)CSc1ccc2nnc(-c3ccc(OC)c(OC)c3)n2n1
inactive: growth inhibition [1] -10.3% | growth inhibition [2] -18.4% | viability increase [3] -0.56% | viability [4] 106% | viability [5] 107% | inhibition [6] -0.01% | RAM network inhibition [7] 3.82%

CCOc1ccc(C2CC(c3ccccc3C)n3ncnc3N2)cc1 (configuration not stated)
inactive: growth inhibition [1] -6.31% | growth inhibition [2] 13.4% | viability increase [3] -1.48% | viability [4] 87.3% | viability [5] 77.4% | inhibition [6] 1.83% | RAM network inhibition [7] -1.78%

Cc1nc(S(=O)(=O)c2ccc(Cl)cc2)c(NCc2ccccc2)o1
inactive: growth inhibition [1] -6.92% | growth inhibition [2] -2.45% | viability increase [3] -0.96% | viability [4] 94.5% | viability [5] 95.5% | inhibition [6] 2.39% | RAM network inhibition [7] 4.59%

O=S(=O)(NC1CCCCC1NCc1ccco1)c1ccccc1 (configuration not stated)
inactive: growth inhibition [1] -9.75% | growth inhibition [2] -2.12% | viability increase [3] -4.92% | viability [4] 98% | viability [5] 92.6% | inhibition [6] 1.82% | RAM network inhibition [7] 6.55%

O=C(NCCC1=CCCCC1)C1CCCN(S(=O)(=O)c2cccc3cccnc23)C1 (configuration not stated)
inactive: growth inhibition [1] -14.8% | growth inhibition [2] -12.7% | viability increase [3] -1.42% | viability [4] 89% | viability [5] 80.6% | inhibition [6] 2.14% | RAM network inhibition [7] 5.84%

CCN(CC)S(=O)(=O)c1ccc(C(=O)C(C#N)c2ccccn2)cc1 (configuration not stated)
inactive: growth inhibition [1] -12.8% | growth inhibition [2] -19.5% | viability increase [3] 1.28% | viability [4] 95.3% | viability [5] 102% | inhibition [6] 0.455% | RAM network inhibition [7] 5.32%

Cc1ccc(CNC(=O)c2cc3c(-c4ccc(Cl)cc4)nn(C)c3s2)o1
inactive: growth inhibition [1] -7.97% | growth inhibition [2] -5.61% | viability increase [3] -6.4% | viability [4] 53.9% | viability [5] 48.7% | inhibition [6] 3.25% | RAM network inhibition [7] 2.13%

C=CCN(c1ccccc1)S(=O)(=O)c1ccc2c(c1)oc(=O)n2C
inactive: growth inhibition [1] -15.1% | growth inhibition [2] -18.7% | viability increase [3] -2.65% | viability [4] 98.7% | viability [5] 87.6% | inhibition [6] 2.14% | RAM network inhibition [7] 3.12%

Cn1nnnc1SCC(=O)c1cccs1
inactive: growth inhibition [1] -23.8% | growth inhibition [2] -13% | viability increase [3] -2.93% | viability [4] 93% | viability [5] 90.9% | inhibition [6] 1.24% | RAM network inhibition [7] 1.92%

CN1CCN(Cc2ccc(OCc3ccccc3)cc2)CC1
inactive: growth inhibition [1] -3.27% | growth inhibition [2] -1.79% | viability increase [3] -2.45% | viability [4] 88.1% | viability [5] 91.4% | inhibition [6] -0.965% | RAM network inhibition [7] -0.47%

Cc1c(NS(=O)(=O)CC23CCC(CC2=O)C3(C)C)c(=O)n(-c2ccccc2)n1C (configuration not stated)
inactive: growth inhibition [1] 5.19% | growth inhibition [2] -4.44% | viability increase [3] -2.6% | viability [4] 99.5% | viability [5] 96.4% | inhibition [6] 2.22% | RAM network inhibition [7] 3.5%

CCN(CC)c1cc(C)c2cc(NC(=O)CNC(C)=O)ccc2n1
inactive: growth inhibition [1] -10.4% | growth inhibition [2] -8.29% | viability increase [3] -2.37% | viability [4] 90% | viability [5] 91.1% | inhibition [6] 1.11% | RAM network inhibition [7] 2.59%

Cc1ccc2oc(=O)c3cnn(CC(=O)N(CCCN4CCOCC4)Cc4ccco4)c3c2c1
inactive: growth inhibition [1] -16.5% | growth inhibition [2] -28.7% | viability increase [3] -3.59% | viability [4] 93.2% | viability [5] 87.9% | inhibition [6] 1.55% | RAM network inhibition [7] 3.73%

Oc1c(C(c2ccccc2)N2CCCCC2)sc2ncnn12 (configuration not stated)
inactive: growth inhibition [1] -0.17% | growth inhibition [2] -3.96% | viability increase [3] -0.8% | viability [4] 95.7% | viability [5] 91.8% | inhibition [6] 1.76% | RAM network inhibition [7] 0.66%

O=C(O)CCNc1cc2ccccc2cc1C(=O)O
inactive: growth inhibition [1] -15.4% | growth inhibition [2] -3.88% | viability increase [3] -1.49% | viability [4] 97.3% | viability [5] 96.5% | inhibition [6] 1.59% | RAM network inhibition [7] -0.37%
